Shown is part of a subset that was picked to be rich in hits.
PGC1a acetyl up – compounds raising PGC1a acetylation signal, primary screen, PGC1a modulator project, cell-based, U2OS, AlphaScreen, signal-increasing mode; overnight; AID 651723, 2012; activation, % at 15.6 µM; 350,000 compounds, 0.21% hits;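 active means every replicate reaching activation of at least 50%, whatever the mean replicate activation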;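 further: hits raise the AlphaScreen acetylation signal above neutral controls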
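System: Flag-PGC1a/GCN5 U2OS cells | Quantity: 7000 cells/well | Times: Overnight compound treatment, 37 °C | Measured by: AlphaScreen proximity luminescence, anti-acetyl-lysine antibody | Dosing: One concentration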
* marks the source's active call; other numbers are inactive results.

For CCOc1ccccc1CNC(=O)c1cc2oc3ccccc3c2n1C the results were PGC1a acetyl up 88.1*.
N#CC(C#N)=c1ccc2c(c1)NC1(CCCCC1)N=2 was read as PGC1a acetyl up 162.3*.
Screening COc1ccc(CCNC(=O)COc2ccc(S(=O)(=O)N3CCCC3)cc2)cc1 returned PGC1a acetyl up -47.6.
Cc1ccccc1S(=O)(=O)N[C@@H]1CC[C@@H](CCn2cc(Cc3ccccc3)nn2)O[C@H]1CO was read as PGC1a acetyl up -60.9.
Screening O=C(c1ccc(NC(=O)C2(c3ccccc3)CCOCC2)cc1)N1CCOCC1 returned PGC1a acetyl up -41.0.
`Cn1ncc2c(O/N=C(\N)c3ccc(C(F)(F)F)cc3)ncnc21` gave PGC1a acetyl up -43.5.
For O=C(Cn1ncc(Cl)c(Cl)c1=O)NCC1CCCCC1 the results were PGC1a acetyl up 151.0*.
CCN(CC)S(=O)(=O)c1ccc(C(=O)N(c2ccccc2)C2C=CS(=O)(=O)C2)cc1 (stereo not given) was read as PGC1a acetyl up -46.1.
Screening CCn1c2ccccc2c2cc(/C=N/n3c(-c4cc(C)[nH]n4)n[nH]c3=S)ccc21 returned PGC1a acetyl up -40.2.
For NCC[C@H]1CC[C@@H](NC(=O)C2CCCCC2)[C@@H](CO)O1 the results were PGC1a acetyl up -55.8.
`COc1ccc(NC(=O)N[C@H]2CC[C@H](CCn3cc(-c4ccccc4F)nn3)O[C@@H]2CO)cc1` gave PGC1a acetyl up -69.1.
Screening Cc1cccc(NC(=O)CNC(=O)Cn2ncc(Cl)c(Cl)c2=O)c1C returned PGC1a acetyl up -50.9.
`C[C@@H]1CN([C@@H](C)CO)C(=O)c2cc(NC(=O)CCCN(C)C)ccc2O[C@@H](C)CCCCO[C@@H]1CN(C)Cc1ccc(C(F)(F)F)cc1` gave PGC1a acetyl up -110.0.
O=C(N/N=C/C=C\c1ccccc1[N+](=O)[O-])c1cccnc1 was read as PGC1a acetyl up -41.6.
Screening CCCCN(C)Cc1c(C)[nH]c2ccccc2c1=O returned PGC1a acetyl up -48.9.
For N#CC1=C(N)Oc2n[nH]c(-c3ccccc3)c2C1c1ccncc1 (stereo not given) the results were PGC1a acetyl up 55.4*.
For Cn1nc(-c2ccccc2F)c2cc(C(=O)N3CCN(C(=O)c4ccco4)CC3)sc21 the results were PGC1a acetyl up 81.9*.
`Cc1ccc(Cn2ccc(NC(=O)c3nn(C)cc3[N+](=O)[O-])n2)cc1` gave PGC1a acetyl up 144.8*.
Screening O=C(CC1CC1)N[C@H]1CC[C@H](CCNS(=O)(=O)c2ccc(Cl)cc2)O[C@H]1CO returned PGC1a acetyl up -53.2.
For O=C(Nc1nc2ccccc2[nH]1)c1ccc(Cl)c(S(=O)(=O)N2CCCC2)c1 the results were PGC1a acetyl up -52.5.
For CN(C)CC(C(=O)c1ccccc1)c1ccccc1 (stereo not given) the results were PGC1a acetyl up -138.8.
Screening O=C(c1ccco1)N1CCN(c2ncnc3scc(-c4cccs4)c23)CC1 returned PGC1a acetyl up -45.4.
For CC(=O)c1ccc(N2CCN(c3ccc(S(=O)(=O)NCCCN(C)C)cc3[N+](=O)[O-])CC2)cc1 the results were PGC1a acetyl up 95.2*.
For C/C=C/c1ccc2c(c1)O[C@H](CN(C)C(=O)C1CC1)[C@H](C)CN([C@@H](C)CO)S2(=O)=O the results were PGC1a acetyl up -47.0.
Screening COc1ccc(C2NC3=C(CCC3)C3(C#N)C(OC)(OC)N=C(N)C23C#N)cc1 (stereo not given) returned PGC1a acetyl up -40.7.
For O=C(Nc1ccc(C(F)(F)F)cc1)N1C[C@@H]2N[C@H](C1)C2c1ccc(-c2ccccc2)cc1 (stereo not given in full) the results were PGC1a acetyl up -43.1.
Screening Nc1cc(N)nc(SCC(=O)Nc2ccccc2N2CCOCC2)n1 returned PGC1a acetyl up -41.4.
Screening CN1CCN(C(=O)C[C@@H]2CC[C@@H]3[C@H](COC[C@H](O)CN3CC3CCCCC3)O2)CC1 returned PGC1a acetyl up -47.1.
For Cc1cc(C)nc(N2CCC(C(=O)NCc3ccco3)CC2)n1 the results were PGC1a acetyl up -94.9.
`N=c1n(Cc2ccccc2)c2ccccc2n1CC(O)COc1ccc(Cl)cc1Cl` (stereo not given) gave PGC1a acetyl up -44.3.
Screening Cc1cccc(-c2ccc(C3[C@@H]4CN(C(=O)C5CCCCC5)C[C@H]3N4)cc2)c1 (stereo not given in full) returned PGC1a acetyl up 74.0*.
Screening COC(=O)c1cccc(NC(=O)CSc2nnc(C)n2C)c1 returned PGC1a acetyl up -47.3.
Screening O=C(CC1SC(=NCc2ccccc2)NC1=O)Nc1ccccc1 (stereo not given) returned PGC1a acetyl up 98.6*.
`O=C1c2ccc(-c3ccc4c(c3)C(=O)N(CCCO)C4=O)cc2C(=O)N1CCCO` gave PGC1a acetyl up -69.8.
Screening O=C(O)Cn1cc(C(=O)C(F)(F)F)c2ccccc21 returned PGC1a acetyl up -45.2.
Screening COc1cc(/C=C2\COC/C(=C\c3ccc(O)c(OC)c3)C2=O)ccc1O returned PGC1a acetyl up 89.6*.
C=CCSc1nc2ccccc2n1C(=O)/C=C/c1cc(OC)c(OC)c(OC)c1 was read as PGC1a acetyl up 527.1*.
`CC1=CC(C)(C)N2C(=O)C3(SCC(=O)N3c3ccc(F)cc3)c3cc(C)cc1c32` (stereo not given) gave PGC1a acetyl up 93.0*.
`O=C(NC(=S)Nc1cccc(Cl)c1N1CCCCC1)c1ccco1` gave PGC1a acetyl up 104.4*.
`COc1ccc(S(=O)(=O)N2c3ccc(F)cc3CCC2C)cc1` (stereo not given) gave PGC1a acetyl up 119.9*.
For Cc1cc(C)c2nc(N3CCCC(C(=O)N4CCC(C(N)=O)CC4)C3)sc2c1 (stereo not given) the results were PGC1a acetyl up -40.0.
Screening O=C1CCN(S(=O)(=O)c2ccc(Cl)cc2)N1 returned PGC1a acetyl up 63.1*.
For COc1cc(Cl)c(S(=O)(=O)N2CC(C)OC(C)C2)cc1Cl (stereo not given) the results were PGC1a acetyl up 88.6*.
Screening O=C(Cn1ncc(Cl)c(Cl)c1=O)c1ccc(Cl)cc1 returned PGC1a acetyl up -85.3.
`CCCCCCC1CC(=O)NC(=S)N1` (stereo not given) gave PGC1a acetyl up -62.8.
C[C@@H]1CN([C@@H](C)CO)C(=O)c2c(c3ccccc3n2C)-c2ccccc2CO[C@@H]1CN(C)C(=O)[C@H](C)c1ccccc1 was read as PGC1a acetyl up 115.2*.
`C[C@@H]1CN([C@@H](C)CO)C(=O)c2cc(-c3cccc(C#N)c3)cnc2O[C@H]1CN(C)C(=O)c1ccccn1` gave PGC1a acetyl up -57.5.
Cc1cnc(NC(=O)c2nn(C)cc2[N+](=O)[O-])s1 was read as PGC1a acetyl up 130.8*.
`COc1ccc(C(=O)NCCCSC)cc1OC1CCN(C(C)C)CC1` gave PGC1a acetyl up -44.2.
CCSc1ccccc1C(=O)NCCCn1ccnc1 was read as PGC1a acetyl up -94.6.
COc1ccc(NC(=O)CSC2CC(=O)N(c3ccc4c(c3)OCCO4)C2=O)cc1 (stereo not given) was read as PGC1a acetyl up 54.8*.
For Cc1nc(SCC(=O)OCc2ccccc2)c(C#N)c(-c2ccccc2)c1C(=O)Nc1ccccc1 the results were PGC1a acetyl up 56.9*.
For COc1ccc(C#Cc2ccc([C@@H]3[C@H](CO)N4CCCCN(C(=O)Nc5ccccc5)C[C@@H]34)cc2)cc1 the results were PGC1a acetyl up 78.0*.
Screening COc1ccc(CN(Cc2cc3ccc(C)cc3[nH]c2=O)Cc2nnnn2C2CCCC2)cc1 returned PGC1a acetyl up -52.6.
`COc1ccccc1/C=C(/C(=O)OCC(=O)NCc1ccccc1)c1ccccc1` gave PGC1a acetyl up -91.9.
Screening COc1cccc(S(=O)(=O)N[C@H]2CC[C@H](CC(=O)NCc3ccc(F)cc3)O[C@@H]2CO)c1 returned PGC1a acetyl up -55.3.
